Laboratory results as given in ChEMBL document CHEMBL2429857, “Synthesis and pharmacological evaluation of pyrazolopyrimidopyrimidine derivatives: anti-inflammatory agents with gastroprotective effect in rats” (2013).

Experiments:
Rattus norvegicus [1] = assay: Gastroprotective activity in Wistar rat assessed as inhibition of HCl/ethanol-induced gastric ulcer at 50 mg/kg, ip administered 30 mins prior to HCl/ethanol challenge measured after 1 hr relative to vehicle-treated control; assay type: functional; conditions: Stomach, route intraperitoneal
In short: (§1)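 Male Wistar rats (150–170 g), fasted 24 h, six per group. Vehicle (Tween 80/ethanol/saline 1/1/18) or treatment given i.p.; 30 min later, oral 150 mM HCl/EtOH (40:60, v/v), 1 ml/100 g. Killed 1 h afterwards. Stomachs opened along the greater curvature and stretched out. Summed lesion length (mm) taken as lesion index; % inhibition against vehicle controls. Mean ± SEM, Student's t test.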

Rattus norvegicus [2] = assay: Antiinflammatory activity in ip dosed Wistar rat assessed as inhibition of carrageenan-induced paw edema administered 30 mins prior to carrageenan challenge measured after 1 to 5 hrs relative to vehicle-treated control; assay type: functional, organism-based
In short: (§2)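 Adult male Wistar rats (150–170 g), fasted overnight with water, n = 6 per group. Vehicle (Tween 80/absolute ethanol/0.9 % saline 1:1:18; 2.5 ml/kg) or drug given i.p. 30 min before 0.05 ml of 1 % carrageenan into the left hind paw. Paw volume to the tibiotarsal joint measured by plethysmometer at 0, 1, 3, 5 h. Oedema = VT − V0; % inhibition against vehicle controls. Mean ± SEM, Student's t test.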

Rattus norvegicus [3] = assay: Antiinflammatory activity in Wistar rat assessed as inhibition of carrageenan-induced paw edema at 50 mg/kg, ip administered 30 mins prior to carrageenan challenge measured after 5 hrs relative to vehicle-treated control; assay type: functional; conditions: route intraperitoneal; in short: as §2
Rattus norvegicus [4] = assay: Antiinflammatory activity in Wistar rat assessed as inhibition of carrageenan-induced paw edema at 50 mg/kg, ip administered 30 mins prior to carrageenan challenge measured after 3 hrs relative to vehicle-treated control; assay type: functional; conditions: route intraperitoneal; in short: as §2
Rattus norvegicus [5] = assay: Gastroprotective activity in Wistar rat assessed as inhibition of HCl/ethanol-induced gastric ulcer at 100 mg/kg, ip administered 30 mins prior to HCl/ethanol challenge measured after 1 hr relative to vehicle-treated control; assay type: functional; conditions: Stomach, route intraperitoneal; in short: as §1
Rattus norvegicus [6] = assay: Antiinflammatory activity in Wistar rat assessed as inhibition of carrageenan-induced paw edema at 100 mg/kg, ip administered 30 mins prior to carrageenan challenge measured after 3 hrs relative to vehicle-treated control; assay type: functional; conditions: route intraperitoneal; in short: as §2
Rattus norvegicus [7] = assay: Antiinflammatory activity in Wistar rat assessed as inhibition of carrageenan-induced paw edema at 100 mg/kg, ip administered 30 mins prior to carrageenan challenge measured after 5 hrs relative to vehicle-treated control; assay type: functional; conditions: route intraperitoneal; in short: as §2
Rattus norvegicus [8] = assay: Antiinflammatory activity in Wistar rat assessed as inhibition of carrageenan-induced paw edema at 50 mg/kg, ip administered 30 mins prior to carrageenan challenge measured after 1 hr relative to vehicle-treated control; assay type: functional; conditions: route intraperitoneal; in short: as §2
Rattus norvegicus [9] = assay: Antiinflammatory activity in Wistar rat assessed as inhibition of carrageenan-induced paw edema at 100 mg/kg, ip administered 30 mins prior to carrageenan challenge measured after 1 hr relative to vehicle-treated control; assay type: functional; conditions: route intraperitoneal; in short: as §2

SMILES | inhibition in vivo at 50 mg/kg (Rattus norvegicus [1]) [%] | inhibition (Rattus norvegicus [2]) | inhibition in vivo at 50 mg/kg (Rattus norvegicus [3]) [%] | inhibition in vivo at 50 mg/kg (Rattus norvegicus [4]) [%] | inhibition in vivo at 100 mg/kg (Rattus norvegicus [5]) [%] | inhibition in vivo at 100 mg/kg (Rattus norvegicus [6]) [%] | inhibition in vivo at 100 mg/kg (Rattus norvegicus [7]) [%] | inhibition in vivo at 50 mg/kg (Rattus norvegicus [8]) [%] | inhibition in vivo at 100 mg/kg (Rattus norvegicus [9]) [%]
CCOC(=O)c1c(CC)nc2c3c(C)nn(-c4ccccc4)c3ncn2c1=N | 40.2 | Dose-dependent effect | 25.1 | 28.8 | 52.2 | 42.9 | 40.2 | 32 | 65.7
Cc1nn(-c2ccccc2)c2ncn3c(=N)c(C#N)cnc3c12 | 48.6 | Dose-dependent effect | 39.8 | 40.6 | 64.7 | 56.8 | 58.1 | 42.6 | 80.4
CN/C(=N\CCSCc1nc[nH]c1C)NC#N [CIMETIDINE] |  |  |  |  | 74 |  |  |  | 
Cc1nc2c3c(C)nn(-c4ccccc4)c3ncn2c(=N)c1C#N | 68.4 | Dose-dependent effect | 58 | 59 |  | 71.4 | 62.8 | 59.2 | 92.2
CCOC(=O)c1c(C)nc2c3c(C)nn(-c4ccccc4)c3ncn2c1=N | 72.5 | Dose-dependent effect | 59.4 | 60 | 91.4 | 82.8 | 68.8 | 62.3 | 94.2
